Consider one molecule from ChEMBL document CHEMBL4422642, “Antiproliferative and Antimigratory Effects of a Novel YAP-TEAD Interaction Inhibitor Identified Using in Silico Molecular Docking” (J Med Chem, 2019).

Active and inactive are the calls of the source. The calls are words filed in the database; no cut-off is given here.

Assay [1] deals with Transcriptional enhancer factor TEF-3 (Homo sapiens, UniProt Q15561). Nature of the assay: Inhibition of Gal4-fused TEAD4 (unknown origin) interaction with YAP expressed in human HeLa cells assessed as basal transcriptional activity level after 6 hrs by nanoluciferase reporter gene assay. It counts as cell-based. A general note: A reporter such as luciferase makes a cellular process visible.
Sequence of Transcriptional enhancer factor TEF-3 (Q15561 whole entry, the tested form may be a part): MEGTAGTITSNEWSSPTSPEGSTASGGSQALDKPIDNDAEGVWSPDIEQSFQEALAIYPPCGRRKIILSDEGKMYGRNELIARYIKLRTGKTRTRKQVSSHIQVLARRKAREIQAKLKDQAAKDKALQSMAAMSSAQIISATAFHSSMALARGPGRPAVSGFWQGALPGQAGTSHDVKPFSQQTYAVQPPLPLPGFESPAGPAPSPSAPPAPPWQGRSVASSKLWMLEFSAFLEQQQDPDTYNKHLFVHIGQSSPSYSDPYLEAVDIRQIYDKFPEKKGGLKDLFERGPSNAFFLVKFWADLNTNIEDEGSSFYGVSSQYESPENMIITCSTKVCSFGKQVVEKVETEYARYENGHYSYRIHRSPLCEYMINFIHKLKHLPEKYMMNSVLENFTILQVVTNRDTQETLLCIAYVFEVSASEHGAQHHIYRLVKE

The target in assay [2] is Transcriptional enhancer factor TEF-5 (Homo sapiens, UniProt Q99594). Nature of the assay: Inhibition of Gal4-fused TEAD3 (unknown origin) interaction with YAP expressed in human HeLa cells assessed as basal transcriptional activity level up to 100 uM after 6 hrs by nanoluciferase reporter gene assay. It counts as cell-based.
Sequence of Transcriptional enhancer factor TEF-5 (Q99594 whole entry, the tested form may be a part): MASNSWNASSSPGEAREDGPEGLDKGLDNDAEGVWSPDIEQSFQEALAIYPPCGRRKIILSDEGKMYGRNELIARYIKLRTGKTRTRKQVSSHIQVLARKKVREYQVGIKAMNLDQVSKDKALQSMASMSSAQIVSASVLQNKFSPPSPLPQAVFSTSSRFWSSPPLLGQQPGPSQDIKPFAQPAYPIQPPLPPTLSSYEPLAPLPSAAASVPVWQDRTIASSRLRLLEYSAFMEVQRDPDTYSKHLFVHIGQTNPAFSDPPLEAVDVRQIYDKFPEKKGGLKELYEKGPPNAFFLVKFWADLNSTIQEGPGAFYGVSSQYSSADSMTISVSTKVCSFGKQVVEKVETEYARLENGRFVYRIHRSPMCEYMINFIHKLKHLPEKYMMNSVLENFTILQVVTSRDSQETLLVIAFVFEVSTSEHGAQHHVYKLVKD
A further assay relates to VSMC. Nature of the assay: Inhibition of GAPDH m-RNA expression in rat VSMC at 60 uM by RT-qPCR analysis. It counts as functional, cell-based. The method, boiled down:
(§1)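 Rat aortic VSMCs (male Sprague-Dawley, 10% FCS/DMEM) were treated with 60 μM compound for 6 h; n = 3. Total RNA was reverse-transcribed with random primers and quantified by SYBR Green qPCR. Data were normalized to nonstimulated controls.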
Background: Real-time PCR tracks product formation cycle by cycle.

A short description of assay [3]: Inhibition of TEAD in rat VSMC assessed as reduction in CCN1 m-RNA expression incubated for 2 hrs followed by compound wash out and re-treatment for 4 hrs by NanoGlo assay.
The target in assay [4] is T1, Serum response factor (Homo sapiens) (UniProt P11831).
T1 sequence (whole entry): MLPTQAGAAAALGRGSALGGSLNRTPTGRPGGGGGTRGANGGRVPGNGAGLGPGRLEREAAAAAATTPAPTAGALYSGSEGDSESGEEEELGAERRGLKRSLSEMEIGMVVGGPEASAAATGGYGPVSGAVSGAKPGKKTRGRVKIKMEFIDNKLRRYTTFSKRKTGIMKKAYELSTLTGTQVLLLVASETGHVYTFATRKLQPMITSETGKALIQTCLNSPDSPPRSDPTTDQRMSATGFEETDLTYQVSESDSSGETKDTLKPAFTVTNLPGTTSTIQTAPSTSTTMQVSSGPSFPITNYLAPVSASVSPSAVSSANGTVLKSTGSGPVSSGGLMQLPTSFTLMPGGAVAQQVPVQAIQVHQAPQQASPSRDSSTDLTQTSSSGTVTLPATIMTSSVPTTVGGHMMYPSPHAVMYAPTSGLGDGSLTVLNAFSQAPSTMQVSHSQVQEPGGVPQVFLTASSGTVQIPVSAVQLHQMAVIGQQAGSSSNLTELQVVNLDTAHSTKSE
Nature of the assay: Inhibition of SRF (unknown origin) mediated VP16 transcription expressed in human HeLa cells assessed as basal transcriptional activity level up to 100 uM after 6 hrs by nanoluciferase reporter gene assay. It counts as cell-based.

A short description of assay [5]: (§2) Inhibition of TEAD (unknown origin) expressed in rat VSMC after 6 hrs by nanoluciferase reporter gene assay. The method, boiled down: (§3)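 Rat aortic VSMCs stably transduced with the 8×TEAD secreted nanoluciferase reporter were treated with compound over a concentration range for 6 h. Conditioned medium was assayed for nanoluciferase activity.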
For assay [6], the species on record is Rattus norvegicus. Described as §2. In outline:
as §3

Assay [7] concerns the target T2, Transcriptional enhancer factor TEF-1 (Homo sapiens, UniProt P28347). Description: Inhibition of Gal4-fused TEAD1 (unknown origin) interaction with YAP expressed in human HeLa cells assessed as basal transcriptional activity level after 6 hrs by nanoluciferase reporter gene assay. The format is cell-based.
Assay [8] deals with T2, Transcriptional enhancer factor TEF-1. Description: Binding affinity to TEAD1 (194 to 411 residues) (unknown origin) by NMR analysis. The method, boiled down: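 STD NMR at 700 MHz in PBS pH 7.4 containing 60% D2O, with about 20 μM TEAD1 and 2 mM compound. Saturation time 7 s; on-resonance 0.85 ppm, off-resonance −28 ppm; eight scans. Blank runs without protein or ligand were included.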

Assay [9] is filed under the species Rattus norvegicus. Description: Inhibition of TEAD in rat VSMC assessed as reduction in PAI1 m-RNA expression at 60 uM by RT-qPCR analysis. In outline:
as §1

T2 sequence (P28347 whole entry, the tested form may be a part): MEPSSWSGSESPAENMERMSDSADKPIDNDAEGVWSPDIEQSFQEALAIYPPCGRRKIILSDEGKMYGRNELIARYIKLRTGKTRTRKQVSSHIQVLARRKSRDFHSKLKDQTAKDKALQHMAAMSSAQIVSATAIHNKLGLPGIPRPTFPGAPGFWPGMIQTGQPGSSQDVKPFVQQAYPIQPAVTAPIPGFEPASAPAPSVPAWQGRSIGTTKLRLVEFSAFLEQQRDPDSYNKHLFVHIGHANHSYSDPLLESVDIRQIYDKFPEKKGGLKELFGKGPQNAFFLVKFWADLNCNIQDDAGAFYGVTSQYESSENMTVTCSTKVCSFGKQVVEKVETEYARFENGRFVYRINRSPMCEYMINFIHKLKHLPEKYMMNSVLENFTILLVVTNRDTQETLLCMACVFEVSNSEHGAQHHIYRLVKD

One may read the IC50 as the concentration that inhibits the measured activity by half. A word on the EC50: it is the concentration at which the effect is half-maximal. In the case of `Cc1ccc2c(c1)c1c3n2CCNC3CCC1` (stereo not given) [PIRLINDOLE], the IC50 in assay [1] was 36 µM; in [5] it was 24 µM; in assay [7], 40 µM. The inhibition result (in [2]; in the assay listed under Rattus norvegicus [9]) was “Active” in each case. For the same molecule, the inhibition entry (in the assay on VSMC; in [4]) was “inactive” throughout. Also, the half-maximal effective concentration (EC50) in assay [3] is 48 µM. In the assay listed under Rattus norvegicus [6], the inhibition result was “Dose-dependent effect”. The outcome in [8] was Active.
